Data: ChEMBL document CHEMBL4725371, “A Novel Redox Modulator Induces a GPX4-Mediated Cell Death That Is Dependent on Iron and Reactive Oxygen Species” (J Med Chem, 2020)
Activity calls are given as the source filed them. No cut-off for these calls is given here.

Key:
MIA PaCa-2 [1] = experiment: Induction of reactive oxygen species in human MIA PaCa-2 cells at 200 uM measured after 30 mins in presence of N-acetylcysteine by CM-H2DCFDA dye based fluorescence assay; type: functional, cell-based
Summary of the method: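 MIA PaCa-2 cells seeded at 1.8 × 10⁴/well, attached overnight, then loaded with 10 μM CM-H2DCFDA in HBSS for 40 min at 37 °C. Washed twice with warm DPBS; compounds added in HBSS. N-acetylcysteine used at 3 mM. Fluorescence read at Ex 483 / Em 530 nm, with the 30 min point taken. Unpaired t-test.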

MIA PaCa-2 [2] = experiment: Induction of ferroptosis in human MIA PaCa-2 cells assessed as increase in lipid peroxidation at 100 uM measured after 24 hrs by C11-BODIPY dye based fluorescence assay; type: functional, cell-based
Summary of the method: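 MIA PaCa-2 cells (RPMI 1640, 10% FBS, 37 °C, 5% CO2) exposed to compound for the set time, then 10 μM C11-BODIPY added for 30 min at 37 °C. After two DPBS washes, read in HBSS at 581/591 nm (reduced dye) and 488/510 nm (oxidized dye); emission ratio calculated, unpaired Student's t-test.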

[3] = Drug level in mouse plasma treated with QD394 at 500 uM measured after 0.5 hrs by LC-MS/MS analysis
MIA PaCa-2 [4] = experiment: Inhibition glutathione synthesis in human MIA PaCa-2 cells at 1 to 2 uM measured after 2 to 4 hrs by GSH/GSSG-glo assay; type: functional, cell-based; conditions: dose microM 1-2, time hrs 2-4
Summary of the method: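 GSH/GSSG-Glo luminescent assay: 15,000–20,000 MIA PaCa-2 cells per well, attached overnight, treated 2 h and 4 h. Cells were lysed with total or oxidized glutathione reagent, then luciferin generation (30 min, room temperature) and detection reagents added. Luminescence was read after 15 min. Ratio was computed from net RLU as (total − GSSG)/(GSSG/2).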

MIA PaCa-2 [5] = experiment: Cytotoxicity against human MIA PaCa-2 cells measured after 72 hrs by MTT assay; type: functional, cell-based; conditions: MIA PaCa-2, 72 h
Summary of the method: (§1)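 Cells were kept in RPMI 1640 with 10% FBS at 37 °C, 5% CO₂, under 35 passages. Cells were seeded, attached overnight and treated with compound or DMSO for 72 h. MTT was added at 0.3 mg/mL for 3 h, then dissolved in DMSO and read as absorbance at 570 nm. IC50 was fitted from the curve. Values are mean ± sd of three independent experiments.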

PANC-1 = experiment: Cytotoxicity against human PANC-1 cells measured after 72 hrs by MTT assay; type: functional, cell-based; conditions: PANC-1, 72 h; summary of the method: as §1
BXPC-3 = experiment: Cytotoxicity against human BXPC-3 cells measured after 72 hrs by MTT assay; type: functional, cell-based; conditions: BXPC-3, 72 h; summary of the method: as §1
MIA PaCa-2 [6] = experiment: Induction of reactive oxygen species in human MIA PaCa-2 cells at 5 to 10 uM measured up to 4 hrs by CM-H2DCFDA dye based fluorescence assay; type: functional, cell-based; conditions: dose microM 5-10, time hrs <=4
Summary of the method: (§2)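 1.8 × 10⁴ cells per well were attached overnight, then loaded with 10 μM CM-H2DCFDA in HBSS for 40 min at 37 °C and washed. Compounds were added in HBSS. Fluorescence was read at Ex 483 / Em 530 nm. TBHP was the positive control. NAC at 3 mM was used where stated.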

MIA PaCa-2 [7] = experiment: Induction of reactive oxygen species in human MIA PaCa-2 cells at 5 to 10 uM measured after 30 mins in presence of N-acetylcysteine by CM-H2DCFDA dye based fluorescence assay; type: functional, cell-based; conditions: dose microM 5-10, time 30.0 min; summary of the method: as §2
MIA PaCa-2 [8] = experiment: Induction of ferroptosis in human MIA PaCa-2 cells assessed as increase in lipid peroxidation measured after 24 hrs by C11-BODIPY dye based fluorescence assay; type: functional, cell-based
Summary of the method: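 MIA PaCa-2 cells were treated for the set time, then given 10 μM C11-BODIPY for 30 min at 37 °C and washed. Fluorescence was read at 581/591 nm (reduced dye) and 488/510 nm (oxidized dye). The intensity ratio was compared by unpaired t-test.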

MIA PaCa-2 [9] = experiment: Down regulation of PNPT1 expression in human MIA PaCa-2 cells at 3 times IC50 measured after 4 hrs by proteomics analysis; type: functional, cell-based
MIA PaCa-2 [10] = experiment: Down regulation of LRPPRC expression in human MIA PaCa-2 cells at 3 times IC50 measured after 4 hrs by proteomics analysis; type: functional, cell-based
[11] = target: T1, Phospholipid hydroperoxide glutathione peroxidase GPX4 (Homo sapiens) (UniProt P36969); experiment: Binding affinity to GPX4 in human PANC-1 cells assessed as protein destabilization by measuring reduction in melting temperature at 100 uM measured after 1 hr by thermal shift assay; type: cell-based
T1 sequence (whole entry): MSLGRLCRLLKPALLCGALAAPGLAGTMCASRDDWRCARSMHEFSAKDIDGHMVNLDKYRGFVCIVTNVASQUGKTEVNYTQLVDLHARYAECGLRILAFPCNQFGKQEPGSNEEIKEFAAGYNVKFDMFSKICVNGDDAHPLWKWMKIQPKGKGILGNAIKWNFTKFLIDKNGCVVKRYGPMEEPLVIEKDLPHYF

MIA PaCa-2 [12] = experiment: Cytotoxicity against human MIA PaCa-2 cells transfected with GPX4 siRNA measured after 72 hrs by MTT assay; type: functional, cell-based
[13] = Half life in mouse liver microsomes at 10 uM in presence of NADPH by LC-MS/MS analysis; type: ADME, Microsome; conditions: microsomes, 10 µM
Summary of the method: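 Compound (10 μM working solution in 0.1 M phosphate buffer with 3.3 mM MgCl₂) was incubated with mouse liver microsomes and NADPH. Verapamil served as reference. Samples were taken at 0, 5, 10, 15, 30, 45 and 60 min and centrifuged at 3500 g. Supernatant was run by LC-MS/MS. t1/2 came from the slope of ln(peak area ratio) against time.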

[14] = Half life in mouse plasma at 500 uM by LC-MS/MS analysis; type: ADME, cell-free
Summary of the method: (§3)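 Compound (500 μM DMSO stock) was added at 1 μL per 500 μL pooled plasma. Samples were taken at 0, 0.17, 0.5, 1, 2 and 4 h and centrifuged at 3500 g for 10 min. Supernatant was run by LC-MS/MS. t1/2 came from the slope of ln(compound/internal standard peak area) against time.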

[15] = Half life in human plasma at 500 uM by LC-MS/MS analysis; type: ADME, cell-free; summary of the method: as §3
[16] = Plasma concentration in CD-1 mouse at 10 mg/kg, ip measured after 7 hrs by LC-MS/MS analysis; type: ADME, organism-based
Summary of the method: (§4)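 CD-1 mice dosed IP at 10 mg/kg or PO at 20 mg/kg, n=2 per route. Blood taken with heparinized pipettes at 0.5, 2, 4 and 7 h and spun at 15,000 rpm for 10 min. Plasma stored at −80 °C, then measured by LC-MS/MS.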

[17] = Plasma concentration in CD-1 mouse at 20 mg/kg, po measured after 7 hrs by LC-MS/MS analysis; type: ADME, organism-based; summary of the method: as §4
[18] = Drug level in CD-1 mouse colon at 20 mg/kg, po measured after 1 hr by LC-MS/MS analysis; type: ADME, organism-based; conditions: in vivo
Summary of the method: (§5)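 Mice received 20 mg/kg PO or 10 mg/kg IV. Organs were collected after 1 h and homogenised in five-fold dissociation solvent. Homogenate was mixed with acetonitrile and internal standard and centrifuged at 3500 g for 10 min. Supernatant was analysed by LC-MS.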

[19] = Drug level in CD-1 mouse colon at 10 mg/kg, iv measured after 1 hr by LC-MS/MS analysis; type: ADME, organism-based; conditions: in vivo; summary of the method: as §5
[20] = Drug metabolism in CD-1 mouse plasma assessed as hydroxylation at 20 mg/kg, po measured after 15 mins by LC-MS/MS analysis; type: ADME, organism-based; conditions: in vivo, 0.25 h
[21] = Drug metabolism in CD-1 mouse plasma assessed as hydroxylation at 10 mg/kg, iv measured after 15 mins by LC-MS/MS analysis; type: ADME, organism-based; conditions: in vivo, 0.25 h
CT26 = experiment: Antitumor activity against mouse CT26 cells implanted in Balb/c mouse assessed as tumor shrinkage at 10 mg/kg, iv administered three times weekly for 17 days measured 4 hrs post-last dose; type: functional, organism-based; conditions: time 17.0 day
Summary of the method: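 Female Balb/c mice aged 5–6 weeks, implanted subcutaneously in right flank with 1 × 10⁶ CT-26 cells in DPBS. Dosing began 7 days later with randomisation (n = 5/group, mean tumour 97–117 mm³). IV dosing was 3 times weekly and IP dosing was given. Vehicle control given daily IP. Mice were euthanised four hours post-dose after 17 days of dosing.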

SMILES: CC(C)(C)OO
- Activity (MIA PaCa-2 [1]): inactive
- Activity (MIA PaCa-2 [2]): Active

SMILES: CN1C(O)CN(c2ccc(NC3=CC(=O)c4ncncc4C3=O)cc2)CC1O (stereo unspecified)
- Drug uptake [3]: Active

SMILES: CCCCS(=N)(=O)CCC(N)C(=O)O (stereo unspecified)
- inhibition (MIA PaCa-2 [4]): Active

SMILES: O=C1C(Nc2cccc(-c3ccccc3)c2)=CC(=O)c2ncncc21
- IC50 (MIA PaCa-2 [5]): 2.4 µM
- IC50 (PANC-1): 2.3 µM
- IC50 (BXPC-3): 5.1 µM

SMILES: COc1c(Nc2ccc(N3CCN(C)CC3)cc2)cc(OC)c2ncncc12
- Drug uptake [3]: Active

SMILES: O=C1C(Nc2ccc(-c3ccc(Cl)cc3)cc2)=CC(=O)c2ncncc21
- IC50 (MIA PaCa-2 [5]): 9.7 µM
- IC50 (PANC-1): 4.4 µM
- IC50 (BXPC-3): 10.1 µM

SMILES: CN1CCN(c2ccc(NC3=C(SCC(N)C(=O)O)C(=O)c4ncncc4C3=O)cc2)CC1 (stereo unspecified)
- Drug uptake [3]: Active

SMILES: O=C1C(Nc2ccc3c(c2)Cc2ccccc2-3)=CC(=O)c2ncncc21
- IC50 (MIA PaCa-2 [5]): 2.2 µM
- IC50 (PANC-1): 1.6 µM
- IC50 (BXPC-3): 2.6 µM

SMILES: O=C1C(Nc2ccc(-c3ccccn3)cc2)=CC(=O)c2ncncc21
- IC50 (MIA PaCa-2 [5]): 2 µM
- IC50 (PANC-1): 0.8 µM
- IC50 (BXPC-3): 2.7 µM

SMILES: CC1=C(Nc2ccc(N3CCN(C)CC3)cc2)C(=O)c2cncnc2C1=O
- IC50 (MIA PaCa-2 [5]): 3.63 µM
- IC50 (PANC-1): 0.38 µM
- IC50 (BXPC-3): 0.87 µM
- Activity (MIA PaCa-2 [6]): Active
- Activity (MIA PaCa-2 [7]): inactive
- Activity (MIA PaCa-2 [8]): Dose-dependent effect
- Activity (MIA PaCa-2 [9]): Active
- Activity (MIA PaCa-2 [10]): Active
- Activity [11]: Dose-dependent effect
- Activity (MIA PaCa-2 [12]): inactive
- t1/2 [13]: 0.743 h
- half-life at 500 µM [14]: > 2 h
- half-life at 500 µM [15]: > 2 h
- concentration at 7 h [16]: 6.7 ng/mL
- concentration at 7 h [17]: 3.4 ng/mL
- Drug uptake [18]: 0.3 mg/kg
- Drug uptake [19]: 0.3 mg/kg
- Drug metabolism [20]: Metabolite_Detected
- Drug metabolism [21]: Metabolite_Detected
- Activity (CT26): Active

SMILES: O=C1C(Nc2ccc(C3CCCCC3)cc2)=CC(=O)c2ncncc21
- IC50 (MIA PaCa-2 [5]): 1.2 µM
- IC50 (PANC-1): 0.9 µM
- IC50 (BXPC-3): 0.5 µM
